{"data": "Experimental data of several laboratories"}
{"Structure (SMILES)": "CSC1O[C@@H]([C@H](NC(=O)[C@H]2NC[C@@H]3C[C@H](CC(C)C)CCO[C@H]32)[C@H](C)Cl)C(O)[C@@H](O)[C@H]1O (stereo partly shown)", "host": "mouse", "matrix": "plasma", "route": "intravenous", "dose": "3 mg/kg", "setting": "single dose", "half-life": "2.05 h"}
{"Structure (SMILES)": "Cc1ncsc1-c1ccc([C@H](C)NC(=O)[C@@H]2C[C@@H](O)CN2C(=O)[C@@H](NC(=O)CCc2ccc(C#Cc3ccc(C(=O)NCCCn4cc(-c5ccc6c(c5)CCN6C(=O)Cc5cccc(OC(F)(F)F)c5)c5c(N)ncnc54)cc3)cn2)C(C)(C)C)cc1", "host": "male C57BL/6 mouse", "matrix": "plasma", "route": "intravenous", "dose": "1 mg/kg", "half-life": "4.6 h"}
{"Structure (SMILES)": "Cc1ccc(N(c2ccc(NC(=O)CN(C)c3ccccc3N3CCCC3=O)cc2)C(C)C)cc1", "host": "male CD-1 mouse", "matrix": "plasma", "route": "oral", "dose": "20 mg/kg", "half-life": "1.48 h"}
{"Structure (SMILES)": "Cc1ncsc1-c1ccc([C@H](C)NC(=O)[C@@H]2C[C@@H](O)CN2C(=O)[C@@H](NC(=O)CCCCCCCCCCC(=O)NCCCn2cc(-c3ccc4c(c3)CCN4C(=O)Cc3cccc(OC(F)(F)F)c3)c3c(N)ncnc32)C(C)(C)C)cc1", "host": "mouse", "matrix": "plasma", "route": "intravenous", "dose": "1 mg/kg", "half-life": "3.3 h"}
{"Structure (SMILES)": "NCc1cc2c(cc1F)C(=O)N(C1CCC(=O)NC1=O)C2 (stereo not shown)", "host": "male CD-1 mouse", "matrix": "plasma", "route": "oral", "dose": "10 mg/kg", "half-life": "2.3 h"}
{"Structure (SMILES)": "Cc1cc(-c2ccnc3[nH]cc(F)c23)cc(F)c1[C@@]1(O)[C@H](C)CN(C2CCS(=O)(=O)CC2)C[C@@H]1C", "host": "male CD-1 mouse", "matrix": "plasma", "route": "oral", "dose": "3 mg/kg", "half-life": "2.5 h"}
{"Structure (SMILES)": "NCc1ccc(-c2nn(Cc3ccccc3)c3ccccc23)o1", "host": "male CD-1 mouse", "matrix": "plasma", "route": "oral", "dose": "10 mg/kg", "half-life": "1.74 h"}
{"Structure (SMILES)": "COc1ccc(C[C@H](NC(=O)[C@H](C)NC(=O)CN2CCOCC2)C(=O)N[C@@H](Cc2ccccc2)C(=O)C2(C)CO2)cc1 (stereo in doubt)", "host": "mouse", "matrix": "plasma", "route": "oral", "dose": "20 mg/kg", "setting": "single dose", "half-life": "0.7 h"}
{"Structure (SMILES)": "Cc1[nH]c(C)c(S(=O)(=O)Nc2ccc(C(F)(F)F)c(Cl)c2)c1C(=O)N1CCC(F)(F)C1", "host": "male CD-1 mouse", "matrix": "plasma", "route": "intraperitoneal", "dose": "40 mg/kg", "half-life": "3.97 h"}
{"Structure (SMILES)": "CN(C)C(=O)c1cc2cnc(Nc3ccc(-c4ccc5c(=O)cc(N6CCOCC6)oc5c4)cc3)nc2n1C1CCCC1", "host": "BALB/c mouse", "matrix": "plasma", "route": "oral", "dose": "20 mg/kg", "half-life": "3.3 h"}
{"Structure (SMILES)": "COCC(=O)N1CCc2[nH]c3c(Cl)c(Cl)ccc3c2[C@@H]1C", "host": "C57BL/6 mouse", "matrix": "blood", "route": "oral", "dose": "20 mg/kg", "half-life": "4.82 h"}
{"Structure (SMILES)": "Cc1ccc(C(C)C)cc1Oc1nccc(-c2c(-c3ccc(C(F)(F)F)cc3)ncn2C2CCN(CCO)CC2)n1", "host": "male C57BL/6 mouse", "matrix": "liver", "route": "intraperitoneal", "dose": "10 mg/kg", "half-life": "3.1 h"}
{"Structure (SMILES)": "COc1cccc2c(N3CCC(CCP(=O)(O)O)CC3)ncnc12", "host": "female BALB/c mouse", "matrix": "serum", "route": "subcutaneous", "dose": "50 mg/kg", "setting": "tumour-bearing", "half-life": "1.7 h"}
{"Structure (SMILES)": "Cc1ccc(OCC(=O)N[C@@H](Cc2c[nH]c3ccccc23)C(=O)OC(C)C)cc1", "host": "male Sprague-Dawley mouse", "matrix": "plasma", "route": "oral", "dose": "20 mg/kg", "half-life": "6.1 h"}
{"Structure (SMILES)": "NCc1ccc(-c2nn(Cc3ccncc3)c3ccccc23)o1", "host": "male CD-1 mouse", "matrix": "plasma", "route": "intraperitoneal", "dose": "30 mg/kg", "half-life": "5.69 h"}
{"Structure (SMILES)": "COC1=CC(c2ccc[nH]2)=N/C1=C\\c1cc(Cc2ccc(OC(F)(F)F)cc2)c(C)[nH]1.Cl", "host": "male CD-1 mouse", "matrix": "liver", "route": "oral", "dose": "40 mg/kg", "setting": "single dose", "half-life": "58.3 h"}
{"Structure (SMILES)": "CC(C)(C)c1sc2ncnc(Oc3c(F)cccc3OC(F)(F)F)c2c1-c1ccc(Cl)cc1", "host": "mouse", "matrix": "plasma", "route": "intravenous", "dose": "1 mg/kg", "half-life": "2.49 h"}
{"Structure (SMILES)": "Cc1cc(-c2ccnc3[nH]cc(F)c23)cc(F)c1[C@@]1(O)[C@H](C)CN(C(=O)CN)C[C@@H]1C", "host": "male CD-1 mouse", "matrix": "plasma", "route": "oral", "dose": "3 mg/kg", "half-life": "8.5 h"}
{"Structure (SMILES)": "O=C1CCC(N2Cc3cc(C4CCN(Cc5ccccc5)CC4)ccc3C2=O)C(=O)N1 (stereo not shown)", "host": "male CD-1 mouse", "matrix": "plasma", "route": "oral", "dose": "3 mg/kg", "half-life": "1.28 h"}
{"Structure (SMILES)": "OCc1ccc(-c2nn(Cc3ccccc3)c3ccccc23)o1", "host": "male CD-1 mouse", "matrix": "plasma", "route": "oral", "dose": "10 mg/kg", "half-life": "1.86 h"}
{"Structure (SMILES)": "COC1=CC(c2ccc[nH]2)=N/C1=C\\c1[nH]c(Cc2ccc(OC(F)(F)F)cc2)cc1Cc1ccc(OC(F)(F)F)cc1", "host": "male CD-1 mouse", "matrix": "liver", "route": "oral", "dose": "40 mg/kg", "setting": "single dose", "half-life": "7.62 h"}
{"Structure (SMILES)": "OCc1nc2ccc(NCc3ccc(C(F)(F)F)cc3)cc2[nH]1", "host": "male BALB/c mouse", "matrix": "plasma", "route": "oral", "dose": "10 mg/kg", "half-life": "3.6 h"}
